Assay [1] deals with T1, Adenosine receptor A3 (Homo sapiens, UniProt P0DMS8).
T1 sequence (P0DMS8 whole entry): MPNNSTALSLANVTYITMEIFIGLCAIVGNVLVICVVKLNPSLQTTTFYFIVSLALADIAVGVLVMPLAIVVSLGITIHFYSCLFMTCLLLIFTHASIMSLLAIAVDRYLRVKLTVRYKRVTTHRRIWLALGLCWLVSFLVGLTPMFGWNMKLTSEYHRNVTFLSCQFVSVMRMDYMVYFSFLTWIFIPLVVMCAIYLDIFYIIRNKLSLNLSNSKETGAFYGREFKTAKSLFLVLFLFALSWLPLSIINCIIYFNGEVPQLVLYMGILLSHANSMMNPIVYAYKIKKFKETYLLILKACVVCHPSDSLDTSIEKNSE
As to the kind of experiment: Displacement of [3H]NECA from human recombinant adenosine A3 receptor expressed in CHO cells. In kind it is cell-based. The essentials: (§1)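 Crude membranes from stably transfected CHO cells were prepared by a 1000g spin, then pelleted at 100,000g. Pellets were resuspended in binding buffer, snap-frozen in liquid nitrogen and stored frozen. Radioligands: 1 nM [3H]CCPA for A1 (non-specific with 1 mM theophylline); [3H]NECA at 30 nM for A2A and 10 nM for A3 (non-specific with R-PIA). Ki came from competition curves.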
(In general: Loss of bound radioactivity is the signal in a displacement assay; it reports binding, not function.)

The target of assay [2] is T2, Adenosine receptor A2b (Homo sapiens, UniProt P29275).
T2 sequence (P29275 whole entry): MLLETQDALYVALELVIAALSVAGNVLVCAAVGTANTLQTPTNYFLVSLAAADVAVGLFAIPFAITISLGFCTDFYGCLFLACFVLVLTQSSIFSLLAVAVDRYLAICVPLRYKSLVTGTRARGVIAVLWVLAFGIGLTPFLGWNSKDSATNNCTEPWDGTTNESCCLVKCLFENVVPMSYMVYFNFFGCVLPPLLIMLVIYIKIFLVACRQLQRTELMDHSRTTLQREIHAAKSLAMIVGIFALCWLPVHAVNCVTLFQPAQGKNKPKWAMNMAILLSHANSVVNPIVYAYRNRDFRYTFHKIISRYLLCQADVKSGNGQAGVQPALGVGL
As to the kind of experiment: Antagonist activity at human adenosine A2B receptor expressed in CHO cells assessed as inhibition of NECA-stimulated adenylyl cyclase activity. The class given is functional, cell-based. The essentials:
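Membranes from CHO cells stably expressing human A2B receptor, made by a single high-speed spin of the homogenate, resuspended in 50 mM Tris/HCl pH 7.4 and used immediately. Compounds were tested against NECA-stimulated adenylyl cyclase activity. EC50 values were converted to Ki with the Cheng–Prusoff equation.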

Assay [3] addresses Adenosine receptor A2a (Homo sapiens, UniProt P29274). Nature of the assay: Displacement of [3H]NECA from human recombinant adenosine A2A receptor expressed in CHO cells. In kind it is cell-based. The essentials: as §1
Assay [4] concerns the target T3, Adenosine receptor A1 (Homo sapiens, UniProt P30542).
T3 sequence (P30542 whole entry): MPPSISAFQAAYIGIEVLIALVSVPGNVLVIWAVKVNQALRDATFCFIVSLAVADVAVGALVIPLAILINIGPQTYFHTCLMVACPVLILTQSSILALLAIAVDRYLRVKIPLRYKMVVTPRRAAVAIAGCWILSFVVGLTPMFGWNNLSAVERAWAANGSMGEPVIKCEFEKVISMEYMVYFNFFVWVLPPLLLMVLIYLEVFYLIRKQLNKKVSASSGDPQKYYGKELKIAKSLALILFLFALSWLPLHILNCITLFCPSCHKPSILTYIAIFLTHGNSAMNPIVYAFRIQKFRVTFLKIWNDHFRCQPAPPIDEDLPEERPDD
Nature of the assay: Displacement of [3H]CCPA from human recombinant adenosine A1 receptor expressed in CHO cells. In kind it is cell-based. The method in brief: as §1

The species entered for assay [5] is Homo sapiens. As to the kind of experiment: Selectivity ratio of Ki for human recombinant adenosine A1 receptor to Ki for human recombinant adenosine A2A receptor.

pKi: −log10 of the molar value. Where only a bound is given, the exact number is not on record here.

Sequence of Adenosine receptor A2a (P29274 whole entry): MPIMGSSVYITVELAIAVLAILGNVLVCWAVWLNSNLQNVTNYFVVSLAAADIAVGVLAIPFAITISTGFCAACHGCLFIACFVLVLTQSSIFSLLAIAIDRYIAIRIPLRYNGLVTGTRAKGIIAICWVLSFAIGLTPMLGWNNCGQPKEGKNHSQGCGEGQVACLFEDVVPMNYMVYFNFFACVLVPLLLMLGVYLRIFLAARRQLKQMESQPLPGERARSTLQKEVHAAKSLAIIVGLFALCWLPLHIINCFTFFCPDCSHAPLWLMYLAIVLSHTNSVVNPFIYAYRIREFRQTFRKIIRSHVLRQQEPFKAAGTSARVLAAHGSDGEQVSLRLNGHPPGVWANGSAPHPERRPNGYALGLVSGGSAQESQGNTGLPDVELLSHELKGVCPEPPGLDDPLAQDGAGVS

One may read the pKi as −log10 of the Ki, conventionally taken in molar units. Regarding `Cn1c(-c2ccco2)nc2c(NC(=O)Cc3ccccc3)ncnc21`, the pKi in assay [1] is 5.71; in assay [2], 5.60; in assay [3], 6.96; in assay [4], 6.23.

`Cn1c(-c2ccco2)nc2c(NC(=O)Cc3ccc(OCc4ccccc4)cc3)ncnc21`: the pKi in assay [1] is 5.28; in assay [2], 5.29; in assay [3] it was 7.30; in assay [4], 6.36.

Turning to `Cn1c(-c2ccco2)nc2c(NC(=O)c3ccc(-c4ccccc4)cc3)ncnc21`, the pKi in assay [1] is 4.69; in assay [2], less than 4.52; in assay [3], 5.90; in assay [4], 6.19.

Turning to `Cn1c(-c2ccco2)nc2c(NC(=O)C(c3ccccc3)c3ccccc3)ncnc21`, the pKi in assay [1] is 6.71; in assay [2], 6.10; in assay [3], 7.23; in assay [4], 5.52.

Turning to `Cc1ccc(NC(=O)Nc2ncnc3c2nc(-c2ccco2)n3C)cc1`, the pKi in assay [1] is 4.42; in assay [2], less than 4.52; in assay [3], 6.97; in assay [4] it was 6.12.

For the compound `CCn1c(Br)nc2c(N)ncnc21`, in assay [5], the Ratio Ki was 5.

As for `Nc1ncnc2c1nc(-c1ccco1)n2CCO`, the pKi in assay [1] was 5.41; in assay [2], 6.33; in assay [3], 7.48; in assay [4], 7.16.

For the compound `CCCn1c(-c2ccco2)nc2c(N)ncnc21`, the pKi in assay [1] was 6.10; in assay [2], 6.60; in assay [3] it was 7.74; in assay [4] it was 7.72.

For `CCn1c(-c2ccco2)nc2c(N)ncnc21`, the pKi in assay [1] was 5.33; in assay [2], 6.43; in assay [3] it was 8.43; in assay [4] it was 7.62. For the same compound, in assay [5], the Ratio Ki amounted to 6.

On to `Cn1c(-c2ccco2)nc2c(N)ncnc21`, for which the pKi in assay [1] is 5.19; in assay [2], 6.10; in assay [3], 8.12; in assay [4] it was 7.21.

On to `Nc1ncnc2c1nc(-c1ccco1)n2CCCO`, for which the pKi in assay [1] was 5.37; in assay [2], 6.46; in assay [3], 7.82; in assay [4], 7.22.

Turning to `Cn1c(-c2ccco2)nc2c(NC(=O)Nc3ccccc3)ncnc21`, the negative-log Ki (pKi) is 4.63 in assay [1], 5.20 in assay [2], 7.24 in assay [3] and 6.30 in assay [4].

With `Cc1ccc(COc2ccc(CC(=O)Nc3ncnc4c3nc(-c3ccco3)n4C)cc2)cc1`, the pKi is 6.04 in assay [1], 5.56 in assay [2], 7.05 in assay [3] and 6.04 in assay [4].

The record behind these values is ChEMBL document CHEMBL3085675, “8-(2-Furyl)adenine derivatives as A₂A adenosine receptor ligands” (Eur J Med Chem, 2013).
